Source: ChEMBL document CHEMBL1649139, “A novel gene, erm(41), confers inducible macrolide resistance to clinical isolates of Mycobacterium abscessus but is absent from Mycobacterium chelonae” (2009)
≈ marks a conversion by molar mass, not a printed value. Numbered stars: 1 amine (or outer) side, 2 acyl side, 3 side chain; on linkers, the order of the positions; unused ones are H or OH. Bridge positions count the residues as written; N and C are the ends. Square brackets hold non-standard residues; d marks the D form. Peptide text beside a SMILES is read from it. * marks the point of attachment. X1 = O=C1C[C@@H](C(=O)[*:2])N([*:1])C[C@H]1CS[C@@H]1CN2CCC1CC2; NMePhe(4-NMe2) = CN[C@@H](Cc1ccc(N(C)C)cc1)C(=O)O; Picolinoyl(3-OH) = O=C(c1ncccc1O)*; Phg = N[C@H](C(=O)O)c1ccccc1; dAbu = CC[C@@H](N)C(=O)O

Key:
Type in all cases: functional
[1] = tested on: Mycolicibacterium smegmatis; experiment: Antimicrobial activity against Mycobacterium smegmatis transformed with erm allele Mycobacterium abscessus isolate MC958 preincubated with 2 ug/ml erythromycin for 20 to 24 hrs by broth microdilution method
[2] = tested on: Mycolicibacterium smegmatis; experiment: Antimicrobial activity against Mycobacterium smegmatis transformed with erm allele Mycobacterium abscessus isolate MC1028 by broth microdilution method
[3] = tested on: Mycolicibacterium smegmatis; experiment: Antimicrobial activity against Mycobacterium smegmatis transformed with erm allele Mycobacterium abscessus isolate MC879 by broth microdilution method
[4] = tested on: Mycolicibacterium smegmatis; experiment: Antimicrobial activity against Mycobacterium smegmatis transformed with erm allele Mycobacterium abscessus isolate MAB30 preincubated with 2 ug/ml erythromycin for 20 to 24 hrs by broth microdilution method
[5] = tested on: Mycolicibacterium smegmatis; experiment: Antimicrobial activity against Mycobacterium smegmatis transformed with erm allele Mycobacterium abscessus isolate MC1028 preincubated with 2 ug/ml erythromycin for 20 to 24 hrs by broth microdilution method
[6] = tested on: Mycolicibacterium smegmatis; experiment: Antimicrobial activity against Mycobacterium smegmatis transformed with erm allele Mycobacterium abscessus isolate MAB30 by broth microdilution method
[7] = tested on: Mycolicibacterium smegmatis; experiment: Antimicrobial activity against Mycobacterium smegmatis transformed with erm allele Mycobacterium abscessus isolate MC1082 preincubated with 2 ug/ml erythromycin for 20 to 24 hrs by broth microdilution method
[8] = tested on: Mycolicibacterium smegmatis; experiment: Antimicrobial activity against Mycobacterium smegmatis transformed with erm allele Mycobacterium abscessus isolate MC720 preincubated with 2 ug/ml erythromycin for 20 to 24 hrs by broth microdilution method
[9] = tested on: Mycobacteroides abscessus; experiment: Antimicrobial activity against Mycobacterium abscessus isolate MC958 at day 7 by broth microdilution method; details: isolate MC958, 168 h
Summary of the method: (§1)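 Clarithromycin MIC by broth microdilution following CLSI guidelines. Organisms were preincubated […], for 3 days before the assay. This allowed at least two generations, judged by the rise in turbidity. The MIC was read at the stated day, with incubation extended from day 3 to as long as 14 days.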

[10] = tested on: Mycobacteroides abscessus; experiment: Antimicrobial activity against Mycobacterium abscessus isolate MC879 on day 4 by broth microdilution method; details: isolate MC879, 96 h
[11] = tested on: Mycobacteroides abscessus; experiment: Antimicrobial activity against Mycobacterium abscessus isolate MC1028 at day 7 by broth microdilution method; details: isolate MC1028, 168 h
Summary of the method: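 Clarithromycin MIC by CLSI-conforming broth microdilution. Before testing, cultures were preincubated for 3 days, either in medium alone or in clarithromycin or erythromycin (tested range 0.01–1 μg/ml). Preincubation ran for at least two generations, judged by turbidity increase. Plates were read on day 3 and on extended incubation at days 5 to 14.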

[12] = tested on: Mycolicibacterium smegmatis; experiment: Antimicrobial activity against Mycobacterium smegmatis transformed with erm allele Mycobacterium abscessus isolate MC719 preincubated with 2 ug/ml erythromycin for 20 to 24 hrs by broth microdilution method
[13] = tested on: Mycolicibacterium smegmatis; experiment: Antimicrobial activity against Mycobacterium smegmatis transformed with erm allele Mycobacterium abscessus isolate MC719 by broth microdilution method
[14] = tested on: Mycolicibacterium smegmatis; experiment: Antimicrobial activity against Mycobacterium smegmatis transformed with erm allele Mycobacterium abscessus isolate MC958 by broth microdilution method
[15] = tested on: Mycobacteroides abscessus; experiment: Antimicrobial activity against Mycobacterium abscessus isolate MC879 at day 7 by broth microdilution method; details: isolate MC879, 168 h; summary of the method: as §1
[16] = tested on: Mycobacteroides abscessus; experiment: Antimicrobial activity against Mycobacterium abscessus isolate MC1028 on day 4 by broth microdilution method; details: isolate MC1028, 96 h
[17] = tested on: Mycolicibacterium smegmatis; experiment: Antimicrobial activity against Mycobacterium smegmatis transformed with erm allele Mycobacterium abscessus isolate MC720 by broth microdilution method
[18] = tested on: Mycobacteroides abscessus; experiment: Antimicrobial activity against Mycobacterium abscessus isolate MC958 on day 4 by broth microdilution method; details: isolate MC958, 96 h
[19] = tested on: Mycolicibacterium smegmatis; experiment: Antimicrobial activity against Mycobacterium smegmatis transformed with erm allele Mycobacterium abscessus isolate MC879 preincubated with 2 ug/ml erythromycin for 20 to 24 hrs by broth microdilution method
[20] = tested on: Mycolicibacterium smegmatis; experiment: Antimicrobial activity against Mycobacterium smegmatis transformed with erm allele Mycobacterium abscessus isolate MC1082 by broth microdilution method
[21] = tested on: Mycobacteroides abscessus; experiment: Antimicrobial activity against Mycobacterium abscessus isolate MC879 at day 5 preincubated with 0.1 ug/ml for 3 days by broth microdilution method
Summary of the method: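 To test inducible resistance, cultures were preincubated for 3 days in clarithromycin or erythromycin, within 0.01–1 μg/ml. The period was set so cultures passed at least two generations, judged by turbidity increase. Clarithromycin MIC was then determined by CLSI-conforming broth microdilution and read on the stated day, from day 3 up to 14.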

[22] = tested on: Mycolicibacterium smegmatis; experiment: Antimicrobial activity against Mycobacterium smegmatis transformed with erm allele Mycobacterium abscessus isolate MC879-2 preincubated with 2 ug/ml erythromycin for 20 to 24 hrs by broth microdilution method
[23] = tested on: Mycolicibacterium smegmatis; experiment: Antimicrobial activity against Mycobacterium smegmatis transformed with erm allele Mycobacterium abscessus isolate MC879-2 by broth microdilution method

**Q.** What does the source list for `CC[C@H]1OC(=O)[C@H](C)C(=O)[C@H](C)[C@@H](O[C@@H]2O[C@H](C)C[C@H](N(C)C)[C@H]2O)[C@](C)(OC)C[C@@H](C)C(=O)[C@H](C)[C@H]2N(CCCCn3cnc(-c4cccnc4)c3)C(=O)O[C@]12C` [TELITHROMYCIN]?
**A.** MIC [1]: > 128 µg/mL; MIC [2]: 4 µg/mL (≈ 4.93 µM); MIC [3]: 8 µg/mL (≈ 9.85 µM); MIC [4]: 4 µg/mL; MIC [5]: 4 µg/mL; MIC [6]: 4 µg/mL (≈ 4.93 µM); MIC [7]: 4 µg/mL; MIC [8]: > 128 µg/mL; MIC [9]: > 128 µg/mL; MIC [10]: 32 µg/mL (≈ 39.4 µM); MIC [11]: > 128 µg/mL; MIC [12]: > 128 µg/mL; MIC [13]: 8 µg/mL (≈ 9.85 µM); MIC [14]: 8 µg/mL (≈ 9.85 µM); MIC [15]: > 128 µg/mL; MIC [16]: 32 µg/mL (≈ 39.4 µM); MIC [17]: 8 µg/mL (≈ 9.85 µM); MIC [18]: 32 µg/mL (≈ 39.4 µM); MIC [19]: > 128 µg/mL; MIC [20]: 4 µg/mL (≈ 4.93 µM)

**Q.** How did the MIC [21] turn out when `CC[C@H]1NC(=O)[C@@H](NC(=O)c2ncccc2O)[C@@H](C)OC(=O)[C@H](c2ccccc2)NC(=O)[C@@H]2CC(=O)[C@H](CS[C@@H]3CN4CCC3CC4)CN2C(=O)[C@H](Cc2ccc(N(C)C)cc2)N(C)C(=O)[C@@H]2CCCN2C1=O` [QUINUPRISTIN] ({Picolinoyl(3-OH)}-T[dAbu]P[NMePhe(4-NMe2)][X1][Phg]; ester 1-C) was run?
**A.** Its MIC is 64 µg/mL (≈ 62.6 µM).

**Q.** And the MIC [1]?
**A.** The MIC was 128 µg/mL.

**Q.** And the MIC [2]?
**A.** Its MIC is 128 µg/mL (≈ 125 µM).

**Q.** What about the MIC [3] of the same molecule?
**A.** Its MIC is 128 µg/mL (≈ 125 µM).

**Q.** What about the MIC [4] of the same molecule?
**A.** The MIC was 128 µg/mL.

**Q.** And the MIC [5]?
**A.** Its MIC is 128 µg/mL.

**Q.** What about the MIC [6] of the same molecule?
**A.** Its MIC is 128 µg/mL (≈ 125 µM).

**Q.** What about the MIC [7] of the same molecule?
**A.** The MIC was 128 µg/mL.

**Q.** And the MIC [8]?
**A.** The MIC was 128 µg/mL.

**Q.** What about the MIC [9] of the same molecule?
**A.** Its MIC is > 256 µg/mL.

**Q.** What about the MIC [10] of the same molecule?
**A.** The MIC was 64 µg/mL (≈ 62.6 µM).

**Q.** What about the MIC [11] of the same molecule?
**A.** The MIC was > 256 µg/mL.

**Q.** What about the MIC [12] of the same molecule?
**A.** The MIC was 128 µg/mL.

**Q.** And the MIC [13]?
**A.** Its MIC is 128 µg/mL (≈ 125 µM).

**Q.** And the MIC [14]?
**A.** Its MIC is 128 µg/mL (≈ 125 µM).

**Q.** And the MIC [15]?
**A.** Its MIC is > 256 µg/mL.

**Q.** And the MIC [16]?
**A.** The MIC was 64 µg/mL (≈ 62.6 µM).

**Q.** What about the MIC [17] of the same molecule?
**A.** Its MIC is 128 µg/mL (≈ 125 µM).

**Q.** And the MIC [19]?
**A.** Its MIC is 128 µg/mL.

**Q.** And the MIC [20]?
**A.** The MIC was 128 µg/mL (≈ 125 µM).

**Q.** Which results are given for `CCC[C@@H]1C[C@@H](C(=O)N[C@@H]([C@H]2O[C@H](SC)[C@H](O)[C@@H](O)[C@H]2O)[C@H](C)Cl)N(C)C1` [CLINDAMYCIN]?
**A.** MIC [21]: 64 µg/mL (≈ 151 µM); MIC [1]: > 512 µg/mL; MIC [2]: 32 µg/mL (≈ 75.3 µM); MIC [3]: 64 µg/mL (≈ 151 µM); MIC [4]: 32 µg/mL; MIC [5]: 32 µg/mL; MIC [6]: 32 µg/mL (≈ 75.3 µM); MIC [7]: 32 µg/mL; MIC [8]: > 512 µg/mL; MIC [9]: > 256 µg/mL; MIC [10]: 64 µg/mL (≈ 151 µM); MIC [11]: > 256 µg/mL; MIC [12]: > 512 µg/mL; MIC [13]: 64 µg/mL (≈ 151 µM); MIC [14]: 64 µg/mL (≈ 151 µM); MIC [15]: > 256 µg/mL; MIC [16]: 64 µg/mL (≈ 151 µM); MIC [17]: 64 µg/mL (≈ 151 µM); MIC [19]: > 512 µg/mL; MIC [20]: 32 µg/mL (≈ 75.3 µM)

**Q.** For `CC[C@H]1OC(=O)[C@H](C)[C@@H](O[C@H]2C[C@@](C)(OC)[C@@H](O)[C@H](C)O2)[C@H](C)[C@@H](O[C@@H]2O[C@H](C)C[C@H](N(C)C)[C@H]2O)[C@](C)(O)C[C@@H](C)C(=O)[C@H](C)[C@@H](O)[C@]1(C)O` [ERYTHROMYCIN], which MIC [22] is on record?
**A.** The MIC was > 128 µg/mL.

**Q.** And the MIC [1]?
**A.** Its MIC is > 128 µg/mL.

**Q.** What about the MIC [2] of the same molecule?
**A.** Its MIC is 4 µg/mL (≈ 5.45 µM).

**Q.** And the MIC [3]?
**A.** Its MIC is 32 µg/mL (≈ 43.6 µM).

**Q.** And the MIC [4]?
**A.** The MIC was 4 µg/mL.

**Q.** And the MIC [5]?
**A.** Its MIC is 4 µg/mL.

**Q.** What about the MIC [6] of the same molecule?
**A.** Its MIC is 4 µg/mL (≈ 5.45 µM).

**Q.** And the MIC [7]?
**A.** Its MIC is 4 µg/mL.

**Q.** And the MIC [8]?
**A.** Its MIC is > 128 µg/mL.

**Q.** What about the MIC [12] of the same molecule?
**A.** Its MIC is > 128 µg/mL.

**Q.** And the MIC [13]?
**A.** Its MIC is 32 µg/mL (≈ 43.6 µM).

**Q.** What about the MIC [14] of the same molecule?
**A.** The MIC was 32 µg/mL (≈ 43.6 µM).

**Q.** And the MIC [17]?
**A.** Its MIC is 32 µg/mL (≈ 43.6 µM).

**Q.** What about the MIC [19] of the same molecule?
**A.** Its MIC is > 128 µg/mL.

**Q.** And the MIC [23]?
**A.** Its MIC is 32 µg/mL (≈ 43.6 µM).

**Q.** And the MIC [20]?
**A.** Its MIC is 4 µg/mL (≈ 5.45 µM).
